{"source": "ChEMBL document CHEMBL5303300", "about": "“EUbOPEN Chemogenomics Library - Multiplex” (2023)", "system": "HEK-293T", "assay": "Multiplex assay against HEK293T", "type": "toxicity, cell-based", "conditions": "human, number of replicates 2", "method_in_brief": "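Live cells were stained at seeding with Hoechst33342, BioTracker Green Microtubule Cytoskeleton Dye, MitoTracker Red and Annexin V Alexa Fluor 680, then imaged on a CQ1 microscope at 37°C and 5% CO2 after compound addition. CellPathfinder machine-learning gating split cells into Hoechst high-intensity objects or normal cells. Normal cells were split into healthy, pyknosed or fragmented nuclei, and pyknosed cells into mitotic or apoptotic. Tubulin, mitochondrial-mass and membrane-permeability phenotypes are per cents of healthy-nucleus cells.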", "key": {"[1]": {"conditions": "12 h, 1 µM, compound concentration 1 uM"}, "[2]": {"conditions": "12 h, 10 µM, compound concentration 10 uM"}, "[3]": {"conditions": "24 h, 1 µM, compound concentration 1 uM"}, "[4]": {"conditions": "24 h, 10 µM, compound concentration 10 uM"}, "[5]": {"conditions": "48 h, 1 µM, compound concentration 1 uM"}, "[6]": {"conditions": "48 h, 10 µM, compound concentration 10 uM"}}, "note": "Several values for one entry are separate records, joined by “and”; a condition that tells them apart may be missing. Equal values may be shown once."}
{"smiles": "CC(C)N1CCN(Cc2cnc(-c3cc(-c4cccc5[nH]ccc45)cc4[nH]ncc34)o2)CC1", "note": "[NEMIRALISIB]", "values": [{"measurement": "Population Apoptotic (%)", "setting": "[1]", "value": "45% and 59%"}, {"measurement": "Population Fragmented Nuclei (%)", "setting": "[1]", "value": "5% and 3%"}, {"measurement": "Population Healthy Nuclei (%)", "setting": "[1]", "value": "77% and 74%"}, {"measurement": "Population Hoechst High Intensity Objects (%)", "setting": "[1]", "value": "12% and 13%"}, {"measurement": "Population Membrane Permeable-Phenotype (%)", "setting": "[1]", "value": "4% and 2%"}, {"measurement": "Population Mitochondria Different-Phenotype (%)", "setting": "[1]", "value": "18% and 22%"}, {"measurement": "Population Mitotic Cells (%)", "setting": "[1]", "value": "54% and 40%"}, {"measurement": "Population Normal (%)", "setting": "[1]", "value": "87% and 86%"}, {"measurement": "Population Pyknosed Nuclei (%)", "setting": "[1]", "value": "16% and 21%"}, {"measurement": "Population Tubulin-Different-Phenotype (%)", "setting": "[1]", "value": "69% and 70%"}, {"measurement": "Total Cell Count", "setting": "[1]", "value": "748 and 665"}, {"measurement": "Population Apoptotic (%)", "setting": "[2]", "value": "62% and 64%"}, {"measurement": "Population Fragmented Nuclei (%)", "setting": "[2]", "value": "2% and 3%"}, {"measurement": "Population Healthy Nuclei (%)", "setting": "[2]", "value": "87% and 84%"}, {"measurement": "Population Hoechst High Intensity Objects (%)", "setting": "[2]", "value": "11% and 7%"}, {"measurement": "Population Membrane Permeable-Phenotype (%)", "setting": "[2]", "value": "5% and 3%"}, {"measurement": "Population Mitochondria Different-Phenotype (%)", "setting": "[2]", "value": "46% and 61%"}, {"measurement": "Population Mitotic Cells (%)", "setting": "[2]", "value": "37% and 35%"}, {"measurement": "Population Normal (%)", "setting": "[2]", "value": "88% and 92%"}, {"measurement": "Population Pyknosed Nuclei (%)", "setting": "[2]", "value": "9% and 12%"}, {"measurement": "Population Tubulin-Different-Phenotype (%)", "setting": "[2]", "value": 98, "unit": "%"}, {"measurement": "Total Cell Count", "setting": "[2]", "value": "425 and 404"}, {"measurement": "Population Apoptotic (%)", "setting": "[3]", "value": "52% and 61%"}, {"measurement": "Population Fragmented Nuclei (%)", "setting": "[3]", "value": "10% and 6%"}, {"measurement": "Population Healthy Nuclei (%)", "setting": "[3]", "value": "75% and 74%"}, {"measurement": "Population Hoechst High Intensity Objects (%)", "setting": "[3]", "value": "9% and 11%"}, {"measurement": "Population Membrane Permeable-Phenotype (%)", "setting": "[3]", "value": 2, "unit": "%"}, {"measurement": "Population Mitochondria Different-Phenotype (%)", "setting": "[3]", "value": "7% and 8%"}, {"measurement": "Population Mitotic Cells (%)", "setting": "[3]", "value": "47% and 38%"}, {"measurement": "Population Normal (%)", "setting": "[3]", "value": "90% and 88%"}, {"measurement": "Population Pyknosed Nuclei (%)", "setting": "[3]", "value": "13% and 19%"}, {"measurement": "Population Tubulin-Different-Phenotype (%)", "setting": "[3]", "value": "40% and 42%"}, {"measurement": "Total Cell Count", "setting": "[3]", "value": "1140 and 951"}, {"measurement": "Population Apoptotic (%)", "setting": "[4]", "value": "50% and 57%"}, {"measurement": "Population Fragmented Nuclei (%)", "setting": "[4]", "value": 3, "unit": "%"}, {"measurement": "Population Healthy Nuclei (%)", "setting": "[4]", "value": "85% and 78%"}, {"measurement": "Population Hoechst High Intensity Objects (%)", "setting": "[4]", "value": "18% and 14%"}, {"measurement": "Population Membrane Permeable-Phenotype (%)", "setting": "[4]", "value": 3, "unit": "%"}, {"measurement": "Population Mitochondria Different-Phenotype (%)", "setting": "[4]", "value": "39% and 57%"}, {"measurement": "Population Mitotic Cells (%)", "setting": "[4]", "value": "50% and 42%"}, {"measurement": "Population Normal (%)", "setting": "[4]", "value": "81% and 85%"}, {"measurement": "Population Pyknosed Nuclei (%)", "setting": "[4]", "value": "11% and 17%"}, {"measurement": "Population Tubulin-Different-Phenotype (%)", "setting": "[4]", "value": "94% and 96%"}, {"measurement": "Total Cell Count", "setting": "[4]", "value": "468 and 473"}, {"measurement": "Population Apoptotic (%)", "setting": "[5]", "value": "21% and 33%"}, {"measurement": "Population Fragmented Nuclei (%)", "setting": "[5]", "value": "17% and 10%"}, {"measurement": "Population Healthy Nuclei (%)", "setting": "[5]", "value": "78% and 84%"}, {"measurement": "Population Hoechst High Intensity Objects (%)", "setting": "[5]", "value": 10, "unit": "%"}, {"measurement": "Population Membrane Permeable-Phenotype (%)", "setting": "[5]", "value": "6% and 2%"}, {"measurement": "Population Mitochondria Different-Phenotype (%)", "setting": "[5]", "value": "0% and 1%"}, {"measurement": "Population Mitotic Cells (%)", "setting": "[5]", "value": "78% and 66%"}, {"measurement": "Population Normal (%)", "setting": "[5]", "value": 89, "unit": "%"}, {"measurement": "Population Pyknosed Nuclei (%)", "setting": "[5]", "value": 4, "unit": "%"}, {"measurement": "Population Tubulin-Different-Phenotype (%)", "setting": "[5]", "value": 19, "unit": "%"}, {"measurement": "Total Cell Count", "setting": "[5]", "value": "2776 and 2131"}, {"measurement": "Population Apoptotic (%)", "setting": "[6]", "value": "51% and 60%"}, {"measurement": "Population Fragmented Nuclei (%)", "setting": "[6]", "value": "8% and 7%"}, {"measurement": "Population Healthy Nuclei (%)", "setting": "[6]", "value": "84% and 85%"}, {"measurement": "Population Hoechst High Intensity Objects (%)", "setting": "[6]", "value": "11% and 15%"}, {"measurement": "Population Membrane Permeable-Phenotype (%)", "setting": "[6]", "value": "6% and 7%"}, {"measurement": "Population Mitochondria Different-Phenotype (%)", "setting": "[6]", "value": "28% and 18%"}, {"measurement": "Population Mitotic Cells (%)", "setting": "[6]", "value": "48% and 40%"}, {"measurement": "Population Normal (%)", "setting": "[6]", "value": "88% and 84%"}, {"measurement": "Population Pyknosed Nuclei (%)", "setting": "[6]", "value": "6% and 7%"}, {"measurement": "Population Tubulin-Different-Phenotype (%)", "setting": "[6]", "value": "86% and 80%"}, {"measurement": "Total Cell Count", "setting": "[6]", "value": "815 and 665"}]}
{"smiles": "CC(=O)O[C@H]1C(=O)[C@@]2(C)[C@H]([C@H](OC(=O)c3ccccc3)[C@]3(O)C[C@H](OC(=O)[C@H](O)[C@@H](NC(=O)c4ccccc4)c4ccccc4)C(C)=C1C3(C)C)[C@]1(OC(C)=O)CO[C@@H]1C[C@@H]2O", "note": "[PACLITAXEL]", "values": [{"measurement": "Population Apoptotic (%)", "setting": "[2]", "value": "60% and 50% and 49% and 45%"}, {"measurement": "Population Fragmented Nuclei (%)", "setting": "[2]", "value": "3% and 1% and 2%"}, {"measurement": "Population Healthy Nuclei (%)", "setting": "[2]", "value": "74% and 80% and 77%"}, {"measurement": "Population Hoechst High Intensity Objects (%)", "setting": "[2]", "value": "6% and 9% and 5% and 7%"}, {"measurement": "Population Membrane Permeable-Phenotype (%)", "setting": "[2]", "value": 0, "unit": "%"}, {"measurement": "Population Mitochondria Different-Phenotype (%)", "setting": "[2]", "value": "48% and 39% and 43% and 50%"}, {"measurement": "Population Mitotic Cells (%)", "setting": "[2]", "value": "39% and 49% and 50% and 54%"}, {"measurement": "Population Normal (%)", "setting": "[2]", "value": "93% and 90% and 94% and 92%"}, {"measurement": "Population Pyknosed Nuclei (%)", "setting": "[2]", "value": "22% and 17% and 20%"}, {"measurement": "Population Tubulin-Different-Phenotype (%)", "setting": "[2]", "value": "52% and 56% and 58% and 57%"}, {"measurement": "Total Cell Count", "setting": "[2]", "value": "418 and 518 and 523 and 401"}, {"measurement": "Population Apoptotic (%)", "setting": "[4]", "value": "65% and 51% and 71% and 68%"}, {"measurement": "Population Fragmented Nuclei (%)", "setting": "[4]", "value": "3% and 4% and 2%"}, {"measurement": "Population Healthy Nuclei (%)", "setting": "[4]", "value": "81% and 82% and 77%"}, {"measurement": "Population Hoechst High Intensity Objects (%)", "setting": "[4]", "value": "9% and 12% and 10% and 8%"}, {"measurement": "Population Membrane Permeable-Phenotype (%)", "setting": "[4]", "value": 0, "unit": "%"}, {"measurement": "Population Mitochondria Different-Phenotype (%)", "setting": "[4]", "value": "45% and 43% and 58%"}, {"measurement": "Population Mitotic Cells (%)", "setting": "[4]", "value": "35% and 48% and 28% and 31%"}, {"measurement": "Population Normal (%)", "setting": "[4]", "value": "90% and 87% and 89% and 91%"}, {"measurement": "Population Pyknosed Nuclei (%)", "setting": "[4]", "value": "15% and 14% and 18%"}, {"measurement": "Population Tubulin-Different-Phenotype (%)", "setting": "[4]", "value": "56% and 47%"}, {"measurement": "Total Cell Count", "setting": "[4]", "value": "442 and 490 and 384 and 517"}, {"measurement": "Population Apoptotic (%)", "setting": "[6]", "value": "71% and 81% and 64% and 73%"}, {"measurement": "Population Fragmented Nuclei (%)", "setting": "[6]", "value": "3% and 2% and 4%"}, {"measurement": "Population Healthy Nuclei (%)", "setting": "[6]", "value": "88% and 89% and 84% and 83%"}, {"measurement": "Population Hoechst High Intensity Objects (%)", "setting": "[6]", "value": "11% and 9%"}, {"measurement": "Population Membrane Permeable-Phenotype (%)", "setting": "[6]", "value": 0, "unit": "%"}, {"measurement": "Population Mitochondria Different-Phenotype (%)", "setting": "[6]", "value": "44% and 41% and 50%"}, {"measurement": "Population Mitotic Cells (%)", "setting": "[6]", "value": "28% and 18% and 35% and 26%"}, {"measurement": "Population Normal (%)", "setting": "[6]", "value": "88% and 90%"}, {"measurement": "Population Pyknosed Nuclei (%)", "setting": "[6]", "value": "7% and 10% and 13%"}, {"measurement": "Population Tubulin-Different-Phenotype (%)", "setting": "[6]", "value": "59% and 58% and 62%"}, {"measurement": "Total Cell Count", "setting": "[6]", "value": "478 and 469 and 500 and 350"}]}
